Assay outcomes (PubChem)
Lmaj promast – Leishmania major promastigote growth inhibition. Leishmania major promastigotes, resazurin fluorescence viability. inhibition, % at 10 µM. actives 9% (n = 200,000); in the data active = inhibition above about 50%;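 note: promastigotes grown with compound for 44 hours at 28 °C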
WT yeast gro inh – growth inhibition of WT yeast, mitochondrial fusion screen. mitochondrial fusion phenotypic screen, WT strain. inhibition, % at 10 µM. actives 2.1% (n = 190,000). AID 1362; in the data active = inhibition above about 58%; tested in S. cerevisiae
Diaphorase inh – diaphorase inhibition or chemical oxidation counter-screen | actives 0.69% (n = 190,000) | diaphorase resazurin-to-resorufin fluorescence, NADH, 16 min; bacterial (C. kluyveri) enzyme, not human | inhibition, % at 20 µM;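 active = primary screen inhibition at 20 µM above a set limit, cut at about 50% in these data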
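Benchmarks: positive control wells lacking NADH, neutral wells with DMSO only. System: bacterial diaphorase enzyme (C. kluyveri). Input: 0.14 U/mL diaphorase, enzyme working solution. Detection: resorufin fluorescence, excitation 544 nm, emission 590 nm. Times: 16-min room-temperature incubation before reading.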
Cl transport mod – KCC2 (human) Cl- transport modulation | Q9H2X9 | KCC2 cells, thallium flux FluoZin-2 fluorescence | B-score of Tl+ flux slope (higher = more flux/activation; lower = inhibition) at 10 µM | actives 2.2% (n = 190,000) | AID 1456;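 active = thallium flux slope and its plate-corrected score both differing from the plate sample mean at a set confidence after two filtering rounds, in either direction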;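 note: slope of fluorescence scaled to starting intensity during 10 to 20 s after thallium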
Target sequence (Q9H2X9 whole entry, looked up): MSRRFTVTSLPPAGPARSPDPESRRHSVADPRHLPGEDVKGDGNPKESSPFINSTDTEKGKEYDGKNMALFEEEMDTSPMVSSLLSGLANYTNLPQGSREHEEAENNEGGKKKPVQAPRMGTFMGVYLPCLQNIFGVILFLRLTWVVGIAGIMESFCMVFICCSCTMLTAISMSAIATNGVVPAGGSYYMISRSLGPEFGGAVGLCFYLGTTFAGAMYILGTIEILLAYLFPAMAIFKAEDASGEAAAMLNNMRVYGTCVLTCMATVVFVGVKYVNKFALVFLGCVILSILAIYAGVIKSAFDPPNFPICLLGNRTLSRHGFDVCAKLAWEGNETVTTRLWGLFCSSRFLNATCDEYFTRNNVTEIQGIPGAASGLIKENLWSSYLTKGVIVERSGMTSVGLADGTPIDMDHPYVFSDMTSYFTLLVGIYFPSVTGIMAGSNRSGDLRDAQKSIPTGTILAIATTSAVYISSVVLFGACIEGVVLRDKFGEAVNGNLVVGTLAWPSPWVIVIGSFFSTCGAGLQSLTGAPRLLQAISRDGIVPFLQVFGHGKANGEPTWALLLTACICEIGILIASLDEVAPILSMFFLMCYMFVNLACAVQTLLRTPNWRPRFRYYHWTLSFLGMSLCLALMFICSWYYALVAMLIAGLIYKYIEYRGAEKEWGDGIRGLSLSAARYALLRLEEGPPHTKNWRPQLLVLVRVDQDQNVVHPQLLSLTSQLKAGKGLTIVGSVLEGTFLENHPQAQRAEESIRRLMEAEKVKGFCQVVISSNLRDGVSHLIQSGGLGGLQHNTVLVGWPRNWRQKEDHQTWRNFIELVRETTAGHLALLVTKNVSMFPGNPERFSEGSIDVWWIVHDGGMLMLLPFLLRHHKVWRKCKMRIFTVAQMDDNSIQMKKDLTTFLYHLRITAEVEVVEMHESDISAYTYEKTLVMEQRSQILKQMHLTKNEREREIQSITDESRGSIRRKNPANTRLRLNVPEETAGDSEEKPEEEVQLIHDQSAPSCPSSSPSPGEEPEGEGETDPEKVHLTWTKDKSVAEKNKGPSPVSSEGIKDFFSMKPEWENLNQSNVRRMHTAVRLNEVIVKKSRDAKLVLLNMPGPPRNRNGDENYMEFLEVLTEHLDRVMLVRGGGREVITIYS
ROMK mod – modulators of human ROMK potassium channel. P48048. Tet-inducible ROMK, thallium flux fluorescence; actives lie on both sides. B-score at 10 µM. actives 2% (n = 130,000). AID 1918;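 active = signal ratio slope over the read window, or its plate-corrected B-score, at least 3 SD from the plate mean, either direction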;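 note: B-score of the F/F0 ratio slope over 7 to 12 s after thallium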
Diaphorase act – counter-screen for diaphorase-based assays: diaphorase activators and chemical reducers | activation factor at 20 µM | actives 0.005% (n = 190,000) | Diaphorase/resazurin coupled assay, resorufin fluorescence, 16 min; stronger effect = higher value; 1 = vehicle wells, 0 = NADH-free wells | AID 1229;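 active = diaphorase activity raised at least twofold by the compound at 20 µM; inactive = activation factor below 2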
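Assay system: Purified diaphorase enzyme from Clostridium kluyveri | Amount: Enzyme 0.07 U/mL final | Dosing: Compound 20 µM once, DMSO 1% | Timing: 16 min reaction at room temperature | Detection: Fluorescence, excitation 544 nm and emission 590 nm | Evaluation: Higher resorufin formation from activation or reduction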
ROMK retest – confirmation of human ROMK potassium channel modulators. shares compounds with ROMK mod. ROMK thallium flux, fluorescence ratio; stronger effect = lower value. normalized thallium flux (F/F0 slope) at 10 µM. actives 54% (n = 3,000);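 active = Flux at 10 µM at least 3 SD below or above vehicle control mean in one or both replicates; inconclusive = no clear call, values can overlap the other calls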
Large screens that a line does not name were inactive (follow-up assays come after a bar, where shown). Most compounds without a hit are left out; they make up all but 12% or so of the library.

CCn1cc(C(=O)N2CCc3ccccc32)c(=O)c2cc(S(=O)(=O)N(C)C3CCCCC3)ccc21	WT yeast gro inh 83, ROMK mod -2.8 | ROMK retest inactive
CCOc1ccc2nc(SCC(=O)NCc3ccc4c(c3)OCO4)[nH]c2c1	none (no result: Cl transport mod, ROMK mod)
OCCNc1nc(Nc2ccccc2)nc(Nc2ccccc2)n1	none (no result: Cl transport mod)
Cc1cc(C)n(-c2nc3ccccc3s2)n1	none
Cc1csc(C(C)N(C)C(=O)CCc2nnc(CCc3ccccc3)o2)n1 (stereo not given)	none (no result: ROMK mod)
Cn1c(=O)c2c(SCc3c(F)cccc3Cl)nc(CC(C)(C)C)nc2n(C)c1=O	none (no result: Cl transport mod, ROMK mod)
Cc1ccc(N/C(N)=N/c2nc(CSc3nnc(C)s3)cc(=O)[nH]2)c(C)c1	ROMK mod 6.3 | ROMK retest inactive
O=C(c1ccc(C(F)(F)F)cc1)N1CCC(=O)N(C(COCc2ccc(C(F)(F)F)cc2)Cc2ccccc2)CC1 (stereo not given)	ROMK mod -4.1 | ROMK retest 0.066
Cc1cccc(N=Cc2cc(Br)cc(Cl)c2O)c1	ROMK mod 4.1 | ROMK retest 0.12
COc1ccc(-c2nc(CN3CCN(c4ncnc5ccccc45)CC3)c(C)o2)c(OC)c1	ROMK mod -2.7 | ROMK retest 0.065
CC(=O)NCCC(=O)NCc1ccc(F)cc1	none (no result: WT yeast gro inh)
CCO[C@@H]1OC(C(=O)O)=C[C@H](c2ccc(C(F)(F)F)cc2)[C@H]1CCCO	none (no result: ROMK mod)
NS(=O)(=O)c1ccc(NC(=O)COC(=O)COc2ccc(Cl)cc2)cc1	none
O=C(Nc1ccc2oc(-c3ccncc3)nc2c1)c1cccs1	none (no result: Cl transport mod, ROMK mod) | ROMK retest inactive
Cn1cc(/C=C(\C#N)C(=O)Nc2ncc(Cc3cccc(Cl)c3)s2)c2ccccc21	Lmaj promast 91.1, ROMK mod -2.43 | ROMK retest 0.0592
CCn1c(C(=O)N2CCCC(C(=O)NCCc3ccc(C)cc3)C2)cc2sccc21 (stereo not given)	none
CCOC(=O)c1c(C)c(C)n(Cc2cccc(OC)c2OC)c1C	none
O=C(NC(Nc1ncc(S(=O)(=O)c2ccc([N+](=O)[O-])cc2)s1)(C(F)(F)F)C(F)(F)F)c1ccc(Cl)cc1	ROMK mod -3 | ROMK retest inactive
CC(C)(C)NC(=O)COC(=O)c1cc(F)c(F)cc1Cl	none
O=C(COC(=O)CCCN1C(=O)c2ccccc2C1=O)Nc1cc(Cl)cc(Cl)c1	none
Cc1ccc(Cn2c(CN3CCN(C(=O)c4ccco4)CC3)nc3c2c(=O)n(C)c(=O)n3C)cc1	Lmaj promast 78.1, ROMK mod 2.57 (no result: Cl transport mod) | ROMK retest inactive
Clc1ccc(-c2c[n+](Cc3ccc(Cl)cc3Cl)c3n2CCCCC3)cc1	none (no result: Lmaj promast, WT yeast gro inh, Diaphorase inh, Cl transport mod, ROMK mod, Diaphorase act) | ROMK retest 0.055
CSc1nc(C)c2c(n1)N(c1cccc(C)c1)CC2	none (no result: Cl transport mod, ROMK mod)
O=C(NC(=S)NCC1CCCO1)c1ccc(Cl)cc1 (stereo not given)	none
CCCCCCNC(=O)N[C@H](C(=O)NCCC[C@H]1CN2C(=NC[C@H]2C)N1CCC(c1ccccc1)c1ccccc1)C(C)O (stereo not given in full)	none (no result: Lmaj promast, WT yeast gro inh, Diaphorase inh, ROMK mod, Diaphorase act) | ROMK retest 0.061
Oc1ccc(Br)cc1C=Nc1cccn2cc(-c3ccccc3)nc12	ROMK mod -10.6 | ROMK retest inconclusive
NC(CCC(=O)O)C12CC3CC(CC(C3)C1)C2 (stereo not given)	ROMK mod 2.5 | ROMK retest inconclusive
C=CCOC(=O)C1=C(C)OC(N)=C(C#N)C1c1ccc2c(c1)OCO2 (stereo not given)	ROMK mod -3.2 | ROMK retest 0.085
CCCN(CCC)S(=O)(=O)c1ccc(Cl)c(OC)c1	ROMK mod -16 | ROMK retest inconclusive
COc1ccccc1C(=O)O/N=C(\N)c1ccccn1	none (no result: Lmaj promast, WT yeast gro inh, Diaphorase inh, ROMK mod, Diaphorase act) | ROMK retest inactive
CC(C)C(c1nnnn1Cc1ccccc1)N1CCN(Cc2ccc3c(c2)OCO3)CC1 (stereo not given)	Lmaj promast 89 (no result: ROMK mod) | ROMK retest 0.056
CC1CCN(c2cc(N)c(Cl)cc2[N+](=O)[O-])CC1	none (no result: Cl transport mod, ROMK mod) | ROMK retest 0.069
N#C/C(=C/c1ccc(N2CCCCC2)o1)C(=O)Nc1ccc(Cl)cc1	none (no result: Cl transport mod, ROMK mod) | ROMK retest 0.048
Cc1ccc(NC(=S)NCC2CCCO2)cc1 (stereo not given)	none
Cc1ccc(CSc2nc3ccccc3cc2C=O)cc1	Lmaj promast 96 (no result: ROMK mod) | ROMK retest 0.1
Cc1nn(CC(=O)OCC(=O)NC(C)c2ccccc2)c(C)c1[N+](=O)[O-] (stereo not given)	none
CCCN1CCN(CCCNC(=O)c2cc3c(=O)[nH]c4ccccc4c3s2)CC1	ROMK mod -3.8 | ROMK retest 0.059
Cc1cc(C)n(-c2nc(NCCN(C)C)c3c4c(sc3n2)CCCC4)n1	none (no result: Lmaj promast, WT yeast gro inh, Diaphorase inh, ROMK mod, Diaphorase act) | ROMK retest inconclusive
Clc1ccc(Cl)c(OCCCCNCc2ccccc2)c1	Lmaj promast 98, ROMK mod -3.2 | ROMK retest 0.066
Cc1c(Cl)cccc1NC(=O)CNC(=O)c1ccccc1F	none (no result: ROMK mod)
O=C(Cc1ccc(-c2ccccc2)cc1)NCc1cccnc1	ROMK mod 3.2 | ROMK retest inactive
Cc1cc2c(cc1C)CSC(c1ccccc1OC(=O)C(C)C)SC2	none
CCCOc1ccc(C(=O)NCC(c2cccs2)N(C)C)cc1 (stereo not given)	none
CCC(C)Oc1ccccc1C1CC(=O)NC2=C1C(=O)CCC2 (stereo not given)	ROMK mod 2.8 | ROMK retest inactive
CC(C)(C)c1cc(C(=O)NCc2cc(F)cc3c2OCOC3)n(Cc2ccccc2)n1	none (no result: Lmaj promast, WT yeast gro inh, Diaphorase inh, ROMK mod, Diaphorase act) | ROMK retest inactive
O=C(NCCc1c[nH]c2ccccc12)/C(=C/c1ccco1)NC(=O)c1ccco1	ROMK mod 2.3 | ROMK retest inactive
O=C(c1cc2nc(C3CC3)cc(C(F)(F)F)n2n1)N1CCCC1	ROMK mod 6.9 | ROMK retest inactive
CS(=O)(=O)c1ccc(Cl)c(NC(=O)CCc2ccccc2)c1	none
O=C(NCc1n[nH]c(=S)n1-c1ccc(F)cc1)c1ccc(S(=O)(=O)N2CCCC2)cc1	ROMK mod 1.3 (no result: WT yeast gro inh) | ROMK retest inactive
Cc1cc(C)nc(N/N=C/c2sccc2C)n1	ROMK mod -19 | ROMK retest inactive
C/C(CC(=O)NC12CC3CC(CC(C3)C1)C2)=N\NC(=O)c1ccc(C)cc1	none
CCCNC(=O)NC(=O)CSc1cccc(C(F)(F)F)c1	none
COc1ccc(NC(=S)NC(C)c2ccncc2)cc1OC (stereo not given)	none (no result: Cl transport mod, ROMK mod)
COC(=O)C1=CN(CCCN2CCCC2=O)C=C(C(=O)OC)C1c1cccs1	none (no result: Cl transport mod)
